The test system of one data set is H22 mouse hepatoma cells. Put plainly: H22 hepatoma xenograft model. Type of data set: in vivo, Kun Ming (KM) mice. In outline: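 Kun Ming mice (eight/group) received 2×10^5 H22 hepatoma cells sc in the right armpit. Test compound (5, 15, 45 mg/kg) or adriamycin (2 mg/kg) in HS-15/N,N-dimethylformamide (1:1 v/v) was injected ip. Mice were weighed twice weekly and killed by cervical dislocation, and tumors were weighed. Inhibition (%) = (mean control tumor weight − mean treated)/mean control × 100.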

Data set [1] has as its system BEL-7402 human hepatoma cells. Put plainly: BEL-7402 human hepatoma xenograft model. Type of data set: in vivo, nude mice. (A xenograft is tissue or cells of one species grown in another, often human tumour cells in immunodeficient mice.)
The conditions of data set [2]: cited from earlier work.
The test system of data set [3] is bone marrow polychromatic erythrocytes. The settings on record: 15 mg/kg, similar experiment conditions; cited from earlier work.

These results are taken from publication PMC4207554 (Drug Design, Development and Therapy, 2014).

Turning to `COc1cccc2c1C(=O)c1c(O)c3c(c(O)c1C2=O)C[C@@](O)(C(=O)CO)C[C@@H]3O[C@H]1C[C@H](N)[C@H](O)[C@H](C)O1` [ADM, adriamycin], the “inhibitory rate of cancer growth” value with H22 mouse hepatoma cells (2 mg/kg ip) turned out to be 51.9%. Moreover, the “influence on body weights of mice” value with H22 mouse hepatoma cells (H22-bearing mice) is reported as “much more loss of body weight”. The figures for the “inhibition of body weight of mice” value (in the data set with H22 mouse hepatoma cells (H22 xenografts); in data set [1] (BEL7402 xenografts)) were 25.1% and 33.3%, respectively. Further, the inhibitory rate in data set [1] (2 mg/kg ip, BEL-7402 xenografts) was 73.5%. In addition, the “changes in body weights versus vehicle group” value in data set [1] (BEL-7402 xenografts, 3 weeks) is “significantly reduced”. For the same molecule, the “bioavailability after oral administration” value in data set [2] is given as “poor bioavailability”. In data set [3], the induction of micronuclei result was “induce large amounts of micronuclei”.
